Reference: ChEMBL document CHEMBL1145864, “Synthesis and structure-activity relationship of a new series of COX-2 selective inhibitors: 1,5-diarylimidazoles” (J Med Chem, 2003)

Key:
Rattus norvegicus [1] = test: In vivo analgesic activity of compound was determined by inflammatory hyperalgesia model at 3 mg/kg perorally in rat; assay type: functional; settings: route oral
In short: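 Male Sprague–Dawley rats received 1% carrageenan suspension (0.1 mL) into the right hind foot pad. Three hours later, compound (suspended in 1% Tween-80) was given by gavage. After 30 min, a heat stimulus was applied under the inflamed paw and withdrawal latency (s) recorded. The % inhibition of the stimulus-induced latency decrease was calculated relative to the untreated left paw.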

[2] = target: T1, Prostaglandin G/H synthase 2 (Homo sapiens) (UniProt P35354); settings: Blood; at 1 µM
T1 sequence (whole entry): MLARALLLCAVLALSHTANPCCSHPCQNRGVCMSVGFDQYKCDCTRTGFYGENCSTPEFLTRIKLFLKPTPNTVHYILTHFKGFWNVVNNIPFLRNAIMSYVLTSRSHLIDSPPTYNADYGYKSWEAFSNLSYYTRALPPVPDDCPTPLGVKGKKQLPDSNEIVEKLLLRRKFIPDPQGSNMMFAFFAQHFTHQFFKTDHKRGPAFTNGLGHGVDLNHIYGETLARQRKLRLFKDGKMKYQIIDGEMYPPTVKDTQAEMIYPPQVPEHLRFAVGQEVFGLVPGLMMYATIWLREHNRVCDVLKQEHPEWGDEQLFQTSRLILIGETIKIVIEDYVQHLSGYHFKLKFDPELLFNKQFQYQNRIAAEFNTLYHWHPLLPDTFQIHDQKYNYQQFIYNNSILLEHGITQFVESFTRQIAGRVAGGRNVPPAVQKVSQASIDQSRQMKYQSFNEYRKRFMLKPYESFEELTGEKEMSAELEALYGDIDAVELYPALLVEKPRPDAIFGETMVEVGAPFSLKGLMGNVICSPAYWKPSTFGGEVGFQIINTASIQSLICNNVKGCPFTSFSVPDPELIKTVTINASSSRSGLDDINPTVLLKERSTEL

Rattus norvegicus [3] = test: In vivo anti-inflammatory activity determined by rat carrageenan paw edema method at 10 mg/kg perorally; assay type: functional; settings: route oral
[4] = target: Prostaglandin G/H synthase 1 (Homo sapiens, UniProt P23219); assay type: cell-based, U-937
Rattus norvegicus [5] = test: In vivo anti-inflammatory activity by air pouch model at 1 mg/kg perorally in rat.; assay type: functional; settings: route oral
In short: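 Rat air pouch: sterile air (20 mL) was injected subcutaneously, with 10 mL refills every 2 days. On day 7, 2 mL of 1% lambda-carrageenan in saline was injected into the pouch. Compound was given orally (suspension in 1% CMC/Tween-80, 10 mL/kg) 0.5 h before carrageenan. At 6 h, exudate was collected and centrifuged, and supernatant PGE2 was measured by ELISA.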

[6] = target: T1, Prostaglandin G/H synthase 2 (Homo sapiens); settings: Blood; at 10 µM
[7] = Half life of compound was determined at 1 mg/kg intravenous administration in rat; assay type: ADME, organism-based; design: dose 1 mg/kg, route intravenous; settings: in vivo
Rattus norvegicus [8] = test: Percentage of [51Cr]- secreted in feces was determined by fecal drug-induced bleeding method in rat at 100 mg/kg, bid for 4 days
Rattus norvegicus [9] = test: In vivo inhibition of contralateral paw swelling after oral treatment for 28 days (1 mg/kg od) was determined by adjuvabt arthritis in rat; assay type: functional
In short: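 Lewis rats (140–170 g, 7 weeks) received 0.5 mg Mycobacterium butyricum in light mineral oil intradermally into the right hind foot pad; controls received incomplete adjuvant. Groups of 10 were dosed orally at 1 mg/kg daily for 28 days, starting on the day of injection. Left hind paw volume was measured plethysmographically at the end and expressed as % inhibition versus controls.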

[10] = target: T1, Prostaglandin G/H synthase 2 (Homo sapiens); test: In vitro inhibition of Prostaglandin G/H synthase 2 (COX-2)in human whole blood at 1 uM was determined
Rattus norvegicus [11] = test: In vivo anti-inflammatory activity of compound was determined by rat carrageenan paw edema at 10 mg/kg perorally; settings: po

Prostaglandin G/H synthase 1, sequence (P23219 whole entry): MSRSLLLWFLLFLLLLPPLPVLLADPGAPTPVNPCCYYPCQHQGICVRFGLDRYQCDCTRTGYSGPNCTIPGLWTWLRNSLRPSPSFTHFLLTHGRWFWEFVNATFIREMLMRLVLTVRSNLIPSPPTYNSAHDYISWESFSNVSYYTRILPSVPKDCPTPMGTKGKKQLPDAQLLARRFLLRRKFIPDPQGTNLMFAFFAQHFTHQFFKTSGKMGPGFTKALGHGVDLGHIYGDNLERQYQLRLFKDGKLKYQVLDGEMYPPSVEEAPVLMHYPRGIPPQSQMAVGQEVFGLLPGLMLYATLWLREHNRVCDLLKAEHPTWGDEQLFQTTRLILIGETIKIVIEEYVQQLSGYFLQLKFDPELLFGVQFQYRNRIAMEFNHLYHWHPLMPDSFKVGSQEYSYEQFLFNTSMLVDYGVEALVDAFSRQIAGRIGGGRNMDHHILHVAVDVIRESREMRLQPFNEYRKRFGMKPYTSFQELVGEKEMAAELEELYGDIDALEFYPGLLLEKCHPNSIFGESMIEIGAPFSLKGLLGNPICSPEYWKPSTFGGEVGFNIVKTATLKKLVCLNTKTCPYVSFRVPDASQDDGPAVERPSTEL

Structure (SMILES) | inhibition [2] [%] | IC50 [4] [µM] | inhibition [6] [%] | half-life [7] [h] | inhibition [10] [%] | inhibition in vivo at 3 mg/kg (Rattus norvegicus [1]) [%] | inhibition in vivo at 10 mg/kg (Rattus norvegicus [3]) [%] | inhibition in vivo at 1 mg/kg (Rattus norvegicus [5]) [%] | Cr secretion (Rattus norvegicus [8]) [%] | Inhibition (Rattus norvegicus [9]) [%] | inhibition in vivo at 10 mg/kg (Rattus norvegicus [11]) [%]
CS(=O)(=O)c1ccc(-n2cnc(Cl)c2-c2ccncc2)cc1 | 54.5 | > 10 | 82.4 | – | – | 69.4 | 31.7 | 50.2 | – | – | –
COc1cc(-c2c(Cl)ncn2-c2ccc(S(N)(=O)=O)cc2)ccc1F | – | > 1 | 79.3 | 3.8 | – | 38 | 14.3 | 58.9 | – | – | –
COc1cc(-c2c(Cl)ncn2-c2ccc(S(C)(=O)=O)cc2)ccc1F | 97.4 | > 10 | 92.6 | – | – | 20.4 | 25 | 15.1 | – | – | –
CS(=O)(=O)c1ccc(-c2cnc(C#N)n2-c2ccc(F)cc2)cc1 | – | > 10 | 100 | – | 74 | – | 28.5 | 79 | – | – | –
CN(C)c1ccc(-c2c(Cl)ncn2-c2ccc(S(C)(=O)=O)cc2)cc1Cl | 64.6 | 1.9 | 98.9 | 1.2 | – | 63.8 | 33.3 | 43 | – | – | –
CCOc1ccc(-c2c(Cl)ncn2-c2ccc(S(N)(=O)=O)cc2)cc1 | – | 2.2 | – | 2.2 | – | 82.8 | 29.2 | 98.9 | 0.5 | 97 | –
Cc1ccc(-c2cc(C(F)(F)F)nn2-c2ccc(S(N)(=O)=O)cc2)cc1 [CELECOXIB] | – | – | – | – | – | 86.7 | 35.7 | 93.4 | 0.7 | 89 | –
COc1ccc2c(c1)c(CC(=O)O)c(C)n2C(=O)c1ccc(Cl)cc1 [INDOMETHACIN] | – | – | – | – | – | – | 66.2 | – | 7.5 | 94 | –
COc1ccc(-c2c(Cl)ncn2-c2ccc(S(C)(=O)=O)cc2)cc1C | 100 | > 10 | 100 | – | – | – | 21.4 | 75.6 | – | – | –
Cc1ccc(-c2c(Cl)ncn2-c2ccc(S(N)(=O)=O)cc2)cc1 | 76.1 | 2.7 | 100 | 5.2 | – | – | 32.6 | 62.3 | – | – | –
COc1ccc(-c2c(Cl)ncn2-c2ccc(S(C)(=O)=O)cc2)cc1Cl | 84.1 | > 10 | 100 | 3.6 | – | 66.6 | 31.4 | 71.1 | – | – | –

Continued, in another order:

inhibition [2] [%] | IC50 [4] [µM] | inhibition [6] [%] | half-life [7] [h] | inhibition [10] [%] | Structure (SMILES) | inhibition in vivo at 3 mg/kg (Rattus norvegicus [1]) [%] | inhibition in vivo at 10 mg/kg (Rattus norvegicus [3]) [%] | inhibition in vivo at 1 mg/kg (Rattus norvegicus [5]) [%] | Cr secretion (Rattus norvegicus [8]) [%] | Inhibition (Rattus norvegicus [9]) [%] | inhibition in vivo at 10 mg/kg (Rattus norvegicus [11]) [%]
82.6 | > 10 | 96 | 17 | – | CS(=O)(=O)c1ccc(-n2cnc(Cl)c2-c2ccccc2)cc1 | – | 29.2 | 83.2 | – | – | –
90.5 | > 10 | 100 | 1.7 | – | Cc1ccc(-c2c(Cl)ncn2-c2ccc(S(C)(=O)=O)cc2)cc1 | – | 21.6 | 65.5 | – | – | –
79 | > 10 | 100 | 2.2 | – | COc1ccc(-c2c(Cl)ncn2-c2ccc(S(C)(=O)=O)cc2)cc1F | 80 | 24.2 | 89.5 | 0.4 | 86 | –
84.1 | – | 100 | – | – | CS(=O)(=O)c1ccc(C2=C(c3ccccc3)C(=O)OC2)cc1 [ROFECOXIB] | 83.4 | 33.3 | 95.3 | 0.6 | 87 | –
60.5 | > 10 | 100 | 3.5 | – | CS(=O)(=O)c1ccc(-n2cnc(Cl)c2-c2ccc3c(c2)OCO3)cc1 | 69.9 | 30.6 | – | – | – | –
100 | 3.3 | 100 | 2.9 | – | COc1ccc(-c2c(Cl)ncn2-c2ccc(S(N)(=O)=O)cc2)cc1F [CIMICOXIB] | 83.4 | 31 | 98.2 | 0.9 | 93 | –
– | 3.1 | 61.4 | 17 | – | NS(=O)(=O)c1ccc(-n2cnc(Cl)c2-c2ccc(F)cc2)cc1 | – | 38.6 | 93.2 | – | – | –
89 | > 10 | 100 | 21 | – | CS(=O)(=O)c1ccc(-n2cnc(Cl)c2-c2ccc(F)cc2)cc1 | – | – | 98.1 | – | – | 41.2
75.1 | > 10 | 100 | – | – | Cc1ccc(-c2c(Cl)ncn2-c2ccc(S(C)(=O)=O)cc2)cc1F | – | 22.6 | 18.5 | – | – | –
– | 5.1 | 59.5 | 2.9 | – | NS(=O)(=O)c1ccc(-n2cnc(Cl)c2-c2ccccc2)cc1 | – | 36.3 | 96.3 | – | – | –
9.7 | > 10 | 100 | – | – | CCN(CC)c1ccc(-c2c(Cl)ncn2-c2ccc(S(C)(=O)=O)cc2)cc1 | 64.1 | 24.2 | 64.1 | – | – | –
